Legend:
Format in all cases: functional, Salmonella enterica subsp. enterica serovar Typhimurium
[1] = tested on: Salmonella typhimurium; experiment: Antimicrobial activity against Salmonella enterica serovar Typhimurium CS3 with GyrA S83F, D87N, ParC S80I mutation
Summary of the method: (§1)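 MICs measured by broth microdilution on the Sensititre automated system and interpreted by CLSI broth microdilution standards. Ciprofloxacin was also tested by agar dilution, widening the range to 0.0075–128 μg/ml. Quality control strains were E. coli ATCC 25922 and 35218, E. faecalis ATCC 29212, S. aureus ATCC 29213 and P. aeruginosa ATCC 27853.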

[2] = tested on: Salmonella typhimurium; experiment: Antimicrobial activity against Salmonella enterica serovar Typhimurium CHS14 gyrA+ with GyrA D87G mutation; summary of the method: as §1
[3] = tested on: Salmonella typhimurium; experiment: Antimicrobial activity against Salmonella enterica serovar Typhimurium S21-2 with GyrA S83F, ParC S80I mutation; summary of the method: as §1
[4] = tested on: Salmonella typhimurium; experiment: Antimicrobial activity against Salmonella enterica serovar Typhimurium CHS14 acrAB::Kan with GyrA D87G mutation; summary of the method: as §1
[5] = tested on: Salmonella typhimurium; experiment: Antimicrobial activity against Salmonella enterica serovar Typhimurium CHS38 with GyrA D87G mutation; summary of the method: as §1
[6] = tested on: Salmonella typhimurium; experiment: Antimicrobial activity against Salmonella enterica serovar Typhimurium CS3 acrAB::Kan with GyrA S83F, D87N, ParC S80I mutation; summary of the method: as §1
[7] = tested on: Salmonella typhimurium; experiment: Antimicrobial activity against Salmonella enterica serovar Typhimurium S21-3 tolC::Kan with GyrA S83F, ParC S80I mutation; summary of the method: as §1
[8] = tested on: Salmonella typhimurium; experiment: Antimicrobial activity against Salmonella enterica serovar Typhimurium CHS14 with GyrA D87G mutation; summary of the method: as §1
[9] = tested on: Salmonella typhimurium; experiment: Antimicrobial activity against Salmonella enterica serovar Typhimurium S21-1 gyrA+; summary of the method: as §1
[10] = tested on: Salmonella typhimurium; experiment: Antimicrobial activity against Salmonella enterica serovar Typhimurium S21-2 tolC::Kan with GyrA S83F, ParC S80I mutation; summary of the method: as §1
[11] = tested on: Salmonella typhimurium; experiment: Antimicrobial activity against Salmonella enterica serovar Typhimurium S21 gyrA+; summary of the method: as §1
[12] = tested on: Salmonella typhimurium; experiment: Antimicrobial activity against Salmonella enterica serovar Typhimurium CHS38 tolC::Kan with GyrA D87G mutation; summary of the method: as §1
[13] = tested on: Salmonella typhimurium; experiment: Antimicrobial activity against Salmonella enterica serovar Typhimurium S21-1 tolC::Kan with GyrA S83F mutation; summary of the method: as §1
[14] = tested on: Salmonella typhimurium; experiment: Antimicrobial activity against Salmonella enterica serovar Typhimurium CS9 acrAB::Kan with GyrA S83F, D87N, ParC S80I mutation; summary of the method: as §1
[15] = tested on: Salmonella typhimurium; experiment: Antimicrobial activity against Salmonella enterica serovar Typhimurium CHS18 tolC::Kan with GyrA S38F mutation; summary of the method: as §1
[16] = tested on: Salmonella typhimurium; experiment: Antimicrobial activity against Salmonella enterica serovar Typhimurium S21-3 with GyrA S83F, ParC S80I mutation; summary of the method: as §1
[17] = tested on: Salmonella typhimurium; experiment: Antimicrobial activity against Salmonella enterica serovar Typhimurium S21-4 with GyrA S83F, ParC S80I mutation; summary of the method: as §1
[18] = tested on: Salmonella typhimurium; experiment: Antimicrobial activity against Salmonella enterica serovar Typhimurium S21-4 acrAB::Kan with GyrA S83F, ParC S80I mutation; summary of the method: as §1
[19] = tested on: Salmonella typhimurium; experiment: Antimicrobial activity against Salmonella enterica serovar Typhimurium CS1 acrAB::Kan with GyrA S83F, D87N, ParC S80I mutation; summary of the method: as §1
[20] = tested on: Salmonella typhimurium; experiment: Antimicrobial activity against Salmonella enterica serovar Typhimurium S21-4 gyrA+ with ParC S80I mutation; summary of the method: as §1
[21] = tested on: Salmonella typhimurium; experiment: Antimicrobial activity against Salmonella enterica serovar Typhimurium CS9 with GyrA S83F, D87N, ParC S80I mutation; summary of the method: as §1
[22] = tested on: Salmonella typhimurium; experiment: Antimicrobial activity against Salmonella enterica serovar Typhimurium CHS18 with GyrA S38F mutation; summary of the method: as §1
[23] = tested on: Salmonella typhimurium; experiment: Antimicrobial activity against Salmonella enterica serovar Typhimurium S21-2 acrAB::Kan with GyrA S83F, ParC S80I mutation; summary of the method: as §1
[24] = tested on: Salmonella typhimurium; experiment: Antimicrobial activity against Salmonella enterica serovar Typhimurium S21-3 gyrA+ with ParC S80I mutation; summary of the method: as §1
[25] = tested on: Salmonella typhimurium; experiment: Antimicrobial activity against Salmonella enterica serovar Typhimurium S21-3 acrAB::Kan with GyrA S83F, ParC S80I mutation; summary of the method: as §1
[26] = tested on: Salmonella typhimurium; experiment: Antimicrobial activity against Salmonella enterica serovar Typhimurium GyrA S21-1 acrAB::Kan with GyrA S83F mutation; summary of the method: as §1
[27] = tested on: Salmonella typhimurium; experiment: Antimicrobial activity against Salmonella enterica serovar Typhimurium S21-1 GyrA S83F mutant; summary of the method: as §1
[28] = tested on: Salmonella typhimurium; experiment: Antimicrobial activity against Salmonella enterica serovar Typhimurium CS3 tolC::Kan with GyrA S83F, D87N, parC S80I mutation; summary of the method: as §1
[29] = tested on: Salmonella typhimurium; experiment: Antimicrobial activity against Salmonella enterica serovar Typhimurium S21 acrAB::Kan
Summary of the method: (§2)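 MICs by automated broth microdilution panels, interpreted to CLSI broth microdilution standards. Ciprofloxacin additionally tested by agar dilution across 0.0075 to 128 μg/ml. Quality control strains: E. coli ATCC 25922 and 35218, Enterococcus faecalis ATCC 29212, S. aureus ATCC 29213, P. aeruginosa ATCC 27853. Test strains are kanamycin-marked deletion mutants of ground-beef isolate S21.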

[30] = tested on: Salmonella typhimurium; experiment: Antimicrobial activity against Salmonella enterica serovar Typhimurium CHS14 tolC::Kan with GyrA D87G mutant; summary of the method: as §1
[31] = tested on: Salmonella typhimurium; experiment: Antimicrobial activity against Salmonella enterica serovar Typhimurium CS1 tolC::Kan with GyrA S83F, D87N, ParC S80I mutation; summary of the method: as §1
[32] = tested on: Salmonella typhimurium; experiment: Antimicrobial activity against Salmonella enterica serovar Typhimurium CS1 with GyrA S83F, D87N, ParC S80I mutation; summary of the method: as §1
[33] = tested on: Salmonella typhimurium; experiment: Antimicrobial activity against Salmonella enterica serovar Typhimurium S21; summary of the method: as §1
[34] = tested on: Salmonella typhimurium; experiment: Antimicrobial activity against Salmonella enterica serovar Typhimurium S21-4 tolC::Kan with GyrA S83F, ParC S80I mutation; summary of the method: as §1
[35] = tested on: Salmonella typhimurium; experiment: Antimicrobial activity against Salmonella enterica serovar Typhimurium CS9 tolC::Kan with GyrA S83F, D87N, ParC S80I mutation; summary of the method: as §1
[36] = tested on: Salmonella typhimurium; experiment: Antimicrobial activity against Salmonella enterica serovar Typhimurium S21 tolC::Kan; summary of the method: as §2
[37] = tested on: Salmonella typhimurium; experiment: Antimicrobial activity against Salmonella enterica serovar Typhimurium CHS18 acrAB::Kan with GyrA S38F mutation; summary of the method: as §1
[38] = tested on: Salmonella typhimurium; experiment: Antimicrobial activity against Salmonella enterica serovar Typhimurium CHS38 gyrA+ with GyrA D87G mutation; summary of the method: as §1
[39] = tested on: Salmonella typhimurium; experiment: Antimicrobial activity against Salmonella enterica serovar Typhimurium CS9 gyrA+ with GyrA S83F, D87N, ParC S80I mutation; summary of the method: as §1
[40] = tested on: Salmonella typhimurium; experiment: Antimicrobial activity against Salmonella enterica serovar Typhimurium CS1 gyrA+ with GyrA S83F, D87N, ParC S80I mutation; summary of the method: as §1
[41] = tested on: Salmonella typhimurium; experiment: Antimicrobial activity against Salmonella enterica serovar Typhimurium CHS38 acrAB::Kan with GyrA D87G mutation; summary of the method: as §1
[42] = tested on: Salmonella typhimurium; experiment: Antimicrobial activity against Salmonella enterica serovar Typhimurium CS3 gyrA+ with GyrA S83F, D87N, ParC S80I mutation; summary of the method: as §1
[43] = tested on: Salmonella typhimurium; experiment: Antimicrobial activity against Salmonella enterica serovar Typhimurium S21-2 gyrA+ with ParC S80I mutation; summary of the method: as §1
[44] = tested on: Salmonella typhimurium; experiment: Antimicrobial activity against Salmonella enterica serovar Typhimurium CHS18 gyrA+ with GyrA S38F mutation; summary of the method: as §1

Measured: MIC

CN1CCN(c2cc3c(cc2F)c(=O)c(C(=O)O)cn3-c2ccc(F)cc2)CC1 [DIFLOXACIN]
2 µg/mL: [22] | [43]
< 0.015 µg/mL: [12] | [29] | [36] | [38]
1 µg/mL: [5] | [8] | [18] | [34] | [37]
0.03 µg/mL: [4] | [30]
0.06 µg/mL: [15] | [41]
0.5 µg/mL: [2] | [7] | [25] | [39] | [40] | [42]
> 16 µg/mL: [1] | [3] | [16] | [17] | [21] | [32]
4 µg/mL: [20] | [24] | [27] | [28] | [31] | [35]
16 µg/mL: [6] | [14] | [19]
0.25 µg/mL: all other assays above

O=C(O)c1cn(C2CC2)c2cc(N3CCNCC3)c(F)cc2c1=O [CIPROFLOXACIN]
4 µg/mL: [3] | [6] | [14] | [19] | [20]
0.25 µg/mL: [7] | [18] | [25] | [27] | [34] | [43]
32 µg/mL: [16]
16 µg/mL: [1] | [21] | [32]
0.06 µg/mL: [5] | [13] | [26] | [44]
256 µg/mL: [17]
0.015 µg/mL: [9]
2 µg/mL: [24] | [28] | [31] | [35]
0.12 µg/mL: [8] | [10] | [22] | [23]
0.03 µg/mL: [15] | [37] | [39] | [40] | [41] | [42]
< 0.015 µg/mL: all other assays above

CCn1cc(C(=O)O)c(=O)c2cc(F)c(N3CCNCC3)nc21 [ENOXACIN]
1 µg/mL: [8] | [43]
> 16 µg/mL: [16] | [17]
0.5 µg/mL: [22] | [27]
16 µg/mL: [1] | [21] | [32]
8 µg/mL: [3]
2 µg/mL: [24]
4 µg/mL: [6] | [14] | [19] | [20] | [28] | [31] | [35]
0.25 µg/mL: [25] | [37]
< 0.015 µg/mL: [12] | [29] | [30] | [36] | [38]
0.03 µg/mL: [4] | [15] | [41]
0.12 µg/mL: [5] | [7] | [10] | [18] | [23] | [34] | [44]
0.06 µg/mL: all other assays above
